Experimental findings from ChEMBL document CHEMBL1671800, “Synthesis and antimycobacterial properties of N-substituted 6-amino-5-cyanopyrazine-2-carboxamides” (2011) are described below.

Converted amounts (≈) assume the structure as drawn. The source made the active and inactive calls. The rule behind the calls is not given here.

The test system of assay [1] is Staphylococcus aureus. The assay can be described thus: Antibacterial activity against Staphylococcus aureus CCM 4516/08 after 24 to 48 hrs by broth microdilution method. Type of assay: functional, organism-based. Summed up:
(§1)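 Strains subcultured on Mueller-Hinton agar at 35 °C and passaged onto MHA before testing. Inoculum suspended in sterile 0.85% saline and adjusted to 0.5 McFarland (1.5×10^8 CFU/mL). Compounds in DMSO (final ≤1% v/v) in Mueller-Hinton broth at pH 7.0, with medium and DMSO-alone controls. Static incubation at 35 °C; MIC taken as 95% growth inhibition versus control at 24 and 48 h.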

Assay [2] concerns Mycobacterium avium. As to the kind of experiment: Antimycobacterial activity against Mycobacterium avium CNCTC My 152/73 after 14 days by microdilution method. Particulars: CNCTC My 152/73, 336 h. Type of assay: functional. The essentials: (§2)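 Compounds in DMSO were diluted in Šula's semisynthetic medium, pH 5.5, to final 200–3.125 μg/mL, with DMSO at most 1% (v/v). Mycobacteria were added as a suspension in isotonic saline and grown at 37 °C. MIC was read visually after 14 days as the lowest concentration inhibiting growth.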

Assay [3] has as its system Klebsiella pneumoniae. The assay can be described thus: Antibacterial activity against ESBL-positive Klebsiella pneumoniae J 14368/08 after 24 to 48 hrs by broth microdilution method. The assay is classed as functional, organism-based. For orientation: Broth dilution looks for growth in wells or tubes with falling amounts of substance.
For assay [4], the system named is Mycobacterium avium. As to the kind of experiment: Antimycobacterial activity against Mycobacterium avium CNCTC My 80/72 after 14 days by microdilution method. The assay is classed as functional. The following applies: CNCTC My 80/72, 336 h. Summed up:
as §2

In assay [5] the test system is Mycobacterium tuberculosis. The assay can be described thus: Antimycobacterial activity against Mycobacterium tuberculosis H37Rv CNCTC My 331/88 after 14 days by microdilution method. Type of assay: functional. The following applies: H37Rv CNCTC My 331/88, 336 h. The essentials: as §2
In assay [6] the test system is Staphylococcus epidermidis. The assay can be described thus: Antibacterial activity against Staphylococcus epidermidis H 6966/08 after 24 to 48 hrs by broth microdilution method. The assay is classed as functional, organism-based.
Assay [7] concerns Klebsiella pneumoniae. The assay can be described thus: Antibacterial activity against Klebsiella pneumoniae D11750/08 after 24 to 48 hrs by broth microdilution method. The assay is classed as functional, organism-based.
Assay [8] relates to Mycobacterium kansasii. As to the kind of experiment: Antimycobacterial activity against Mycobacterium kansasii CNCTC My 235/80 after 6 days by microdilution method. Type of assay: functional. Particulars: CNCTC My 235/80, 144 h. The essentials:
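Compounds were dissolved in DMSO and diluted in Šula's semisynthetic medium at pH 5.5, at final concentrations of 200 to 3.125 μg/mL in twofold steps; DMSO stayed ≤1% v/v. The strain was added as a suspension in isotonic saline and incubated at 37 °C. Growth was read visually after 6 days; MIC is the lowest concentration that inhibited growth. Pyrazinamide served as standard.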

In assay [9] the test system is Enterobacter sp. The assay can be described thus: Antibacterial activity against Enterobacter sp. J 14365/ 08 after 24 to 48 hrs by broth microdilution method. Type of assay: functional, organism-based.
Assay [10] has as its system Escherichia coli. As to the kind of experiment: Antibacterial activity against Escherichia coli CCM 4517 after 24 to 48 hrs by broth microdilution method. The assay is classed as functional, organism-based. Summed up:
as §1

Assay [11] has as its system Pseudomonas aeruginosa. As to the kind of experiment: Antibacterial activity against Pseudomonas aeruginosa CCM 1961 after 24 to 48 hrs by broth microdilution method. Type of assay: functional, organism-based. Summed up: as §1
Assay [12] concerns Staphylococcus aureus. As to the kind of experiment: Antibacterial activity against methicillin-resistant Staphylococcus aureus H 5996/08 after 24 to 48 hrs by broth microdilution method. Type of assay: functional, organism-based. The essentials:
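Strains were subcultured on Mueller-Hinton agar at 35 °C, and the inoculum was suspended in 0.85% saline to 0.5 McFarland (1.5×10^8 CFU/mL). Microdilution was done in Mueller-Hinton broth, pH 7.0, with final DMSO at most 1% (v/v). MIC, set at 95% growth inhibition versus control, was read after 24 and 48 h of static incubation at 35 °C.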

For `CCCCNc1nc(C(N)=O)cnc1C#N`, the outcome in [1], in assay [3], in assay [6], in [7], in assay [9] and in assay [10] was inactive. For the same compound, the result in [11] and in assay [12] was inactive. Also, the MIC in assay [2], in assay [4], in assay [5] and in assay [8] was above 200 µg/mL in each case.
For the compound `CN1CCN(c2nc(C(N)=O)cnc2C#N)CC1`, the result in assay [1], in assay [3], in assay [6], in assay [7], in assay [9] and in assay [10] was inactive. Also, the result in [11] and in [12] was inactive. The MIC in assay [2], in [4], in assay [5] and in [8] was above 200 µg/mL throughout.
For `N#Cc1ncc(C(N)=O)nc1NC1CCCC1`, the outcome in assay [1], in assay [3], in assay [6], in [7], in assay [9] and in [10] was inactive. The result in assay [11] and in assay [12] was inactive. Also, the minimal inhibitory concentration (MIC) in assay [2], in assay [4], in assay [5] and in assay [8] was above 200 µg/mL in each case.
Consider `CCCNc1nc(C(N)=O)cnc1C#N`, for which the result in assay [1], in assay [3], in [6], in assay [7], in assay [9] and in [10] was inactive. For the same compound, the outcome in [11] and in assay [12] was inactive. For the same compound, the MIC – broadly, the lowest concentration that inhibits growth of the organism – was above 200 µg/mL in [2], above 200 µg/mL in assay [4], 50 µg/mL (≈ 244 µM) in assay [5] and above 200 µg/mL in assay [8].
In the case of `CCNc1nc(C(N)=O)cnc1C#N`, the outcome in [1], in [3], in [6], in assay [7], in assay [9] and in assay [10] was inactive. For the same compound, the outcome in assay [11] and in [12] was inactive. In addition, the MIC in assay [2] is above 200 µg/mL; in [4], above 200 µg/mL; in [5] it was 100 µg/mL (≈ 523 µM); in assay [8], above 200 µg/mL.
For the compound `N#Cc1ncc(C(N)=O)nc1NC1CCCCCC1`, the outcome in assay [1], in assay [3], in assay [6], in [7], in assay [9] and in assay [10] was inactive. Further, the result in assay [11] and in assay [12] was inactive. For the same compound, the MIC in assay [2], in assay [4], in assay [5] and in [8] was above 200 µg/mL in each case.
As to `N#Cc1ncc(C(N)=O)nc1N1CCOCC1`, the outcome in assay [1], in assay [3], in assay [6], in assay [7], in [9] and in assay [10] was inactive. Besides, the result in assay [11] and in assay [12] was inactive. Further, the MIC in assay [2], in assay [4], in assay [5] and in assay [8] was above 200 µg/mL throughout.
Regarding `NC(=O)c1cnccn1` [PYRAZINAMIDE], the MIC in assay [2] was above 200 µg/mL; in assay [4], above 200 µg/mL; in assay [5], 12.5 µg/mL (≈ 102 µM); in [8], above 200 µg/mL.
With `CCN(CC)c1nc(C(N)=O)cnc1C#N`, the result in [1], in [3], in assay [6], in assay [7], in [9] and in [10] was inactive. Further, the outcome in assay [11] and in [12] was inactive. Further, the MIC in assay [2], in assay [4], in assay [5] and in [8] was above 200 µg/mL in each case.
Regarding `CCCCCCCCNc1nc(C(N)=O)cnc1C#N`, the result in assay [1], in assay [3], in assay [6], in assay [7], in [9] and in [10] was inactive. Moreover, the result in assay [11] and in assay [12] was inactive. Further, the MIC in assay [2], in assay [4], in assay [5] and in assay [8] was above 200 µg/mL in each case.
For `CCCCCCNc1nc(C(N)=O)cnc1C#N`, the outcome in assay [1], in assay [3], in assay [6], in [7], in [9] and in [10] was inactive. The outcome in [11] and in assay [12] was inactive. In addition, the MIC in [2] is above 200 µg/mL; in assay [4], above 200 µg/mL; in assay [5], 12.5 µg/mL (≈ 50.5 µM); in assay [8], above 200 µg/mL.
Regarding `CCCCCCCNc1nc(C(N)=O)cnc1C#N`, the outcome in assay [1], in assay [3], in assay [6], in assay [7], in assay [9] and in assay [10] was inactive. Besides, the result in assay [11] and in assay [12] was inactive. Further, the MIC stood at 100 µg/mL (≈ 383 µM) in assay [2], 100 µg/mL (≈ 383 µM) in [4], 12.5 µg/mL (≈ 47.8 µM) in assay [5] and 100 µg/mL (≈ 383 µM) in [8].
As to `CNc1nc(C(N)=O)cnc1C#N`, the result in assay [1], in assay [3], in assay [6], in assay [7], in [9] and in assay [10] was inactive. Moreover, the outcome in assay [11] and in assay [12] was inactive. Also, the MIC in assay [2] was above 200 µg/mL; in assay [4] it was above 200 µg/mL; in [5], 200 µg/mL (≈ 1130 µM); in assay [8] it was above 200 µg/mL.
`N#Cc1ncc(C(N)=O)nc1NC1CCCCC1`: the result in assay [1], in assay [3], in assay [6], in [7], in assay [9] and in assay [10] was inactive. The result in assay [11] and in assay [12] was inactive. Moreover, the MIC in [2], in assay [4], in [5] and in assay [8] was above 200 µg/mL throughout.
